Consider 1 molecule from ChEMBL document CHEMBL1132342, “Novel hypotensive agents from Verbesina caracasana. 6. Synthesis and pharmacology of caracasandiamide” (1999).

Assay [1] has as its system Rattus norvegicus. The assay can be described thus: Change in stroke volume after iv administration of 3200 ug/Kg in anesthetized rats. It counts as functional. The method, boiled down:
(§1)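 Male Wistar rats (299 ± 3 g) were anesthetized with ethylurethane ip, tracheally cannulated and breathing spontaneously, at 37 °C, and stabilized for 60 min. Doses of 50-3200 µg/kg (ratio 2.0) in saline were injected by femoral vein, 50 µL each. Recordings: femoral arterial BP, electromagnetic abdominal-aortic flow, SV from integrated pulsatile flow, polygraphic RF. Peak changes, mean ± SE, n = 12 (n = 7 at 3200).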

Assay [2] has as its system Rattus norvegicus. The experiment in a line: Change in heart rate after iv administration of 800 ug/kg compound (treatment with reserpine(5 mg/kg/day for 2 days, ip))in anesthetized rats. The class given is functional. The method, boiled down: (§2)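 Urethane-anesthetized male Wistar rats, 6 per group, received iv doses of 200-1600 µg/kg (ratio 2.0) given alone or under a pretreatment. Pretreatments were continuous iv papaverine infusion (1 mg/kg/min), reserpine 5 mg/kg/day ip for 2 days, or hexamethonium 5 mg/kg iv. Peak changes in femoral arterial BP and HR were recorded; values are mean ± SE.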

Assay [3] deals with Rattus norvegicus. The experiment in a line: Change in heart rate after iv administration of 1600 ug/Kg in the presence of acetylcholine (agonist) in anesthetized rats. It counts as functional. The method, boiled down:
(§3)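 Urethane-anesthetized male Wistar rats (16 rats, two equal groups) received 400 or 1600 µg/kg compound iv. Cardiovascular responses to iv agonist boluses (noradrenaline 1 µg/kg, acetylcholine 2.50 µg/kg, adrenaline, isoprenaline) were measured before and after compound dosing. Peak responses are given as mean ± SE; p < 0.05 versus control mean.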

The test system of assay [4] is Rattus norvegicus. The experiment in a line: Change in heart rate after iv administration of 800 ug/Kg compound (treatment with hexamethonium (5 mg/Kg, iv)in anesthetized rats. The class given is functional. The method, boiled down: as §2
Assay [5] has as its system Rattus norvegicus. The assay can be described thus: Change in heart rate after iv administration of 800 ug/Kg in anesthetized rats. It counts as functional. A digest of the protocol: as §1
The test system of assay [6] is Rattus norvegicus. The assay can be described thus: Change in diastolic blood pressure after iv administration of 1600 ug/Kg in the presence of adrenaline (agonist) in anesthetized rats. It counts as functional, Artery. A digest of the protocol: as §3
Assay [7] has as its system Rattus norvegicus. The assay can be described thus: Change in systolic blood pressure after iv administration of 400 ug/Kg compound (treatment with hexamethonium (5 mg/Kg, iv)in anesthetized rats. It counts as functional, Artery. A digest of the protocol: as §2

`COc1ccc(C2C(c3ccc(OC)c(OC)c3)[C@H](C(=O)NCCCC/N=C(\N)NCC=C(C)C)[C@@H]2C(=O)NCCCC/N=C(\N)NCC=C(C)C)cc1OC` (some centres undefined) [CARACASANDIAMIDE]: the “Change in stroke volume” value in assay [1] was -58%. Besides, in assay [1], the Stroke volume was -117 µL. In addition, the Heart rate in assay [2] is on record as -9 beats min-1; in assay [3], -34 beats min-1; in assay [4] it was -57 beats min-1; in assay [5] it was -16 beats min-1. The “Change in heart rate” value in assay [5] was -4%. The BP is listed as 3 mmHg in assay [6] and -41 mmHg in assay [7].
